Calls of active or inactive are those of the source. The rule behind the calls is not given here.
Tests used:
LLC-PK1 [1] = test: Renoprotective activity against cisplatin-induced cytotoxicity in pig LLC-PK1 cells assessed as cell survival at 2.5 uM after 24 hrs by WST-1 assay in presence of 25 uM cisplatin (reference value: 60%); type: functional, Sus scrofa
Summary of the method: (§1)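 Pig kidney LLC-PK1 cells were given 25 µM cisplatin to cause oxidative stress, alongside test compound in dose-response format, up to 10 µM, or up to 2.5 µM for analogues toxic at high doses. Survival was read by WST-1 assay […]. Potency was taken as the concentration giving more than 60% cell survival.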

LLC-PK1 [2] = test: Renoprotective activity against cisplatin-induced cytotoxicity in pig LLC-PK1 cells assessed as cell survival at 10 uM after 24 hrs by WST-1 assay in presence of 25 uM cisplatin (reference value: 60%); type: functional, Sus scrofa; summary of the method: as §1
LLC-PK1 [3] = test: Renoprotective activity against cisplatin-induced cytotoxicity in pig LLC-PK1 cells assessed as decrease in p53 level at 2.5 uM by western blot analysis in presence of 25 uM cisplatin; type: functional, cell-based; conditions: Sus scrofa
Summary of the method: (§2)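 LLC-PK1 cells were exposed to cisplatin together with several concentrations of test compound. Phospho-JNK, p53 and cleaved caspase-3 protein levels were measured 24 h after cisplatin treatment.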

LLC-PK1 [4] = test: Renoprotective activity against cisplatin-induced cytotoxicity in pig LLC-PK1 cells assessed as increase in cell survival at >1 uM by cell imaging analysis in presence of 25 uM cisplatin; type: functional, cell-based; conditions: Sus scrofa
LLC-PK1 [5] = test: Renoprotective activity against cisplatin-induced cytotoxicity in pig LLC-PK1 cells assessed as decrease in cleaved caspase-3 level by western blot analysis in presence of 25 uM cisplatin; type: functional, cell-based; conditions: Sus scrofa; summary of the method: as §2
LLC-PK1 [6] = test: Renoprotective activity against cisplatin-induced cytotoxicity in pig LLC-PK1 cells assessed as decrease in phoshorylated JNK level by western blot analysis in presence of 25 uM cisplatin; type: functional, cell-based; conditions: Sus scrofa; summary of the method: as §2
LLC-PK1 [7] = test: Renoprotective activity against cisplatin-induced cytotoxicity in pig LLC-PK1 cells assessed as decrease in apoptotic cells at 25 uM after 24 hrs by Tali image-based cytometer analysis in presence of cisplatin; type: functional, cell-based; conditions: Sus scrofa
Summary of the method: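 LLC-PK1 cells were co-treated with cisplatin and test compound, then stained so that dead cells show red and apoptotic cells green. The percentage of apoptotic cells was counted on a Tali image-based cytometer.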

SMILES: Oc1ccc(CCN=C=S)cc1
- Activity (LLC-PK1 [1]): >80%

SMILES: C[S+]([O-])CCCCN=C=S (stereo not given) [SULFORAPHANE]
- Activity (LLC-PK1 [2]): >77%

SMILES: S=C=NCC(c1ccccc1)c1ccccc1
- Activity (LLC-PK1 [3]): Active
- Activity (LLC-PK1 [4]): Active
- Activity (LLC-PK1 [5]): Dose-dependent effect
- Activity (LLC-PK1 [1]): 93%
- Activity (LLC-PK1 [6]): Dose-dependent effect
- Activity (LLC-PK1 [7]): Active

SMILES: S=C=NCCc1ccc(N=C=S)cc1
- Activity (LLC-PK1 [1]): >80%

SMILES: S=C=NCc1cccc(Cl)c1
- Activity (LLC-PK1 [1]): >80%
